Assay outcomes (PubChem BioAssay)
HCV NS3 hel inh: blocks Hepatitis C virus NS3 helicase unwinding; NS3 helicase DNA unwinding, Cy5 molecular beacon fluorescence; inhibition, % at 10.9 µM; actives 0.56% (n = 290,000);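 active = inhibition above the mean of all tested compounds plus 3 SD, set per campaign, cut at about 35% in these data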
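System: NS3 helicase fragment of HCV / Schedule: 1 h at 25 °C / Control set: DMSO alone as 0% and 110 µM thioflavine S as 100% / Reagent: Cy5/quencher beacon DNA duplex and ATP to start / Technique: Cy5 fluorescence / Replication: singlicate / Evaluation: % inhibition of end-to-start signal ratio versus controls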
HSP90 refold inh: inhibitors of HSP90 luciferase refolding in rabbit reticulocyte lysate. luciferase refolding luminescence, 3 h. inhibition, % at 5.6 µM. actives 0.91% (n = 290,000). AID 1789;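 active = inhibition above the screen-wide mean plus 3 SD, computed separately per campaign, cut at about 16% in these data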;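 also: inhibitors lower the luminescence because luciferase stays unfolded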
HSF1 inh: HSF1 inhibition | NIH3T3-HGL HSE-luciferase, MG132-induced, luminescence 8 h; active compounds read low | activity change, negative = inhibition, % at 7.5 µM (by protocol) | actives 0.77% (n = 300,000) | AID 2098;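 active = more than half of replicate wells show activity change below -50%, luminescence cut by over half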;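 also: luciferase reports HSF-1 transcriptional activity via heat shock element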
HSF-1 act: increases HSF-1 driven luciferase reporter signal; AID 504408; NIH3T3-HGL HSF-1 luciferase reporter, MG132, 8 h; 100% = twice DMSO control signal; actives 1.7% (n = 300,000); activation, % at 9 µM;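 active = mean replicate activation of at least 50% with a set share of replicates each reaching 50%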
Lipid droplet: modulators of hepatic lipid droplet formation; actives 0.4% (n = 240,000); inhibition, % at 6.5 µM; AML12 mouse hepatocytes, oleate lipid droplets, BODIPY imaging; AID 1656;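 active = lipid droplet intensity inhibited by at least 50%, with more than 500 cells counted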
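Assay system: AML12 mouse liver cells | Compound: 6.5 µM single-point dosing | Schedule: Overnight exposure | Technique: Fluorescence imaging, 20x objective, two fields per well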
HSP90 inh confirm: HSP90 inhibition, confirmation assay; shares compounds with HSP90 refold inh; rabbit reticulocyte lysate, luciferase refolding luminescence, 3 h; inhibition, % at 5.9 µM; actives 64% (n = 2,300); AID 1846; in the data active = inhibition above about 18%
luciferase ctr: blocks native firefly luciferase in HSP90 counter-screen. shares compounds with HSP90 refold inh. purified native firefly luciferase, luminescence. inhibition, % at 5.9 µM. actives 48% (n = 2,300);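 active = inhibition above the mean inhibition of all tested sample wells plus 3 SD, cut at about 10% in these data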
Target sequence (P08659 whole entry, looked up): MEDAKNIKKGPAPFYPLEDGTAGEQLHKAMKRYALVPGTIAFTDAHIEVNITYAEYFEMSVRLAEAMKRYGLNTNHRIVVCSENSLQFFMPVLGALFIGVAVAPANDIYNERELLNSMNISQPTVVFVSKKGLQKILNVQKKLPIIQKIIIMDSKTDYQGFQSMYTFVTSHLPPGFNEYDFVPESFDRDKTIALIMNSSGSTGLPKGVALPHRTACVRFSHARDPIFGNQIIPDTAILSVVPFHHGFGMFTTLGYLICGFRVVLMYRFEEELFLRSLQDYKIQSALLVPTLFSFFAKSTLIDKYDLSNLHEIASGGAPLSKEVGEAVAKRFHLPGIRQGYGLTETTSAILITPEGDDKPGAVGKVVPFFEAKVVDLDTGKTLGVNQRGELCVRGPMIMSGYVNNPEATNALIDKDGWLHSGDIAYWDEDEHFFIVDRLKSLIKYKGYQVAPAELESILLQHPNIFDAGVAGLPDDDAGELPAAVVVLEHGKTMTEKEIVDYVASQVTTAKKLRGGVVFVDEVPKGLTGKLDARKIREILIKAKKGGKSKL
Each line names hits and unclear results; the compound was inactive in the other large screens (follow-up assays come after a bar, where shown). Only some compounds are listed: those with a hit (about 3.8% of all), similar ones and a draw of the others.

COc1cc(/C=C2\CC/C(=C\c3cc(OC)c(OC)c(OC)c3)C2=O)cc(OC)c1OC	none
O=C(O)C1CC=CCC1C(=O)Nc1ccc2c(c1)OCCO2 (centres undefined)	HSP90 refold inh 38, HSF1 inh -62 | HSP90 inh confirm inactive | luciferase ctr inactive
CC1(C)Cc2c(cnn2-c2cccc(F)c2)C(NC(=O)CCc2cnccn2)C1 (centres undefined)	none
CN=Cc1sc2ccccc2c1O	HSP90 refold inh 34 (no result: Lipid droplet) | HSP90 inh confirm inactive | luciferase ctr inactive
CCO[C@H]1OC(C(=O)N2CCN(C)CC2)=C[C@@H](c2csc3ccccc23)[C@@H]1CCCO	HSP90 refold inh 17.5 | HSP90 inh confirm inactive | luciferase ctr inactive
Cc1cccc(-c2cc3nc(C)c(C)c(NCCCn4ccnc4)n3n2)c1	HSP90 refold inh 19 | HSP90 inh confirm inactive | luciferase ctr inactive
C=CCOc1c(/C=N\NC(N)=O)cccc1OC	none
O=C(CNc1ccccc1)NN=C1CCCC1	none
CCOc1ccc(NC(=O)Nc2ccc3nsnc3c2)cc1	none
Cc1ccccc1-c1cc2c(nn1)-c1ccccc1C2=O	HSP90 refold inh 74 | HSP90 inh confirm inactive | luciferase ctr inactive
Cc1ccc(C(C)C)c(OCC(=O)N/N=C/c2cccn2C)c1	none
Cc1cc2cc(CNC(=S)NC3CCCCC3)ccc2n1C	HSP90 refold inh 19.6 | HSP90 inh confirm inactive | luciferase ctr inactive
CN(C)S(=O)(=O)c1ccc(NC(=O)c2ccncc2)cc1	HSP90 refold inh 42 | HSP90 inh confirm inactive | luciferase ctr inactive
O=C(CNC(=O)c1ccc(Cl)cc1)OCC(=O)N1CCCC1	HSP90 refold inh 18.7 | HSP90 inh confirm inactive | luciferase ctr inactive
Cc1ccc(NC(=O)Cc2c(O)c3ccccc3[nH]c2=O)c(C)c1	none
CCCn1c(C)cc(C(=O)COC(=O)c2nccnc2N)c1C	HSP90 refold inh 24.9 | HSP90 inh confirm 40.0 | luciferase ctr 57.1
CCn1c(C)nc2cc(C#N)ccc21	none
COc1cc(OC)c(NC2=CC(=O)C(=O)c3ccccc32)cc1Cl	HSP90 refold inh 44.0 | HSP90 inh confirm 34.3 | luciferase ctr inactive
CCCC(=NC(C)CC)C1=C(O)CC(c2ccccc2)CC1=O (centres undefined)	HSP90 refold inh 24 | HSP90 inh confirm inactive | luciferase ctr inactive
CC1=C(C)C(O)N(Cc2ccccc2)C1=O (centres undefined)	none
O=C(O)c1ccc(N/N=C/c2ccc(OC(=O)c3cccc(Cl)c3)cc2)cc1	HSP90 refold inh 42.6, HSF1 inh inconclusive | HSP90 inh confirm 85.2 | luciferase ctr inactive
CCOC(=O)N1CCC(c2cc(=O)n3[nH]c(C)c(-c4ccc(F)cc4)c3n2)CC1	none
O=C(NC(=S)N1CCN(Cc2ccccc2)CC1)c1ccco1	none
O=C1c2ccccc2-c2onc3c(N4CCN(CCO)CC4)cc(N4CCN(C(=O)c5ccco5)CC4)c1c23	none
Cc1ccc(NC(=O)c2ccc3ncsc3c2)cc1S(=O)(=O)N(C)C	HSP90 refold inh 18.6 | HSP90 inh confirm 23.8 | luciferase ctr 19.6
Cc1ccc(/C=N/NC(=O)c2ccccn2)s1	HSP90 refold inh 18.0 | HSP90 inh confirm 30.6 | luciferase ctr 18.8
C/C(CC(=O)Nc1ccc(N(C)C)cc1)=N\NC(=O)c1ccccn1	none (no result: HSF1 inh, HSF-1 act, Lipid droplet)
CC(=O)N(C)c1ccc(N=Nc2c(C)[nH]n(C(N)=S)c2=O)cc1	HSP90 refold inh 20, HSF-1 act 53 | HSP90 inh confirm inactive | luciferase ctr inactive
CC(=O)N(C)c1ccc(N=NC2C(=O)N(C(N)=S)N=C2C)cc1 (centres undefined)	HSP90 refold inh 18 (no result: Lipid droplet) | HSP90 inh confirm 18 | luciferase ctr inactive
Cc1c(C=O)c2ccccc2n1CC(=O)NCc1ccc2c(c1)OCO2	none
CCOC(=O)C1CCN(Cc2ccc(OC)c(C)c2OC)CC1	none (no result: Lipid droplet)
CC(=O)N(/N=C1\Sc2ccccc2C1=O)c1ccccc1C	HSP90 refold inh 34.9 (no result: Lipid droplet) | HSP90 inh confirm 73.8 | luciferase ctr inactive
CCN(CC)CCn1c(=S)[nH]c2ccc(Cl)cc2c1=O	HSP90 refold inh 45.5 (no result: Lipid droplet) | HSP90 inh confirm inactive | luciferase ctr inactive
